# Experimental data from ChEMBL document CHEMBL3856258, “Phosphonate-based irreversible inhibitors of human γ-glutamyl transpeptidase (GGT). GGsTop is a non-toxic and highly selective inhibitor with critical electrostatic interaction with an active-site residue Lys562 for enhanced inhibitory activity” (Bioorg Med Chem, 2016).
# What was measured:
# [1] = species on record: Homo sapiens; assay: Irreversible inhibition of human GGT using gamma-Glu-AMC as substrate assessed as association rate constant by […] analysis
# Outline: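 The enzyme source was a commercial human GGT preparation carrying bovine serum albumin as stabilizer (GGT <1% of protein). Hydrolytic activity was followed with γ-Glu-AMC as substrate. Irreversible inactivation was expressed as kon, the second-order rate constant for the inhibitor–enzyme reaction.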
# [2] = tested on: Salmonella typhimurium; assay: Genotoxicity in Salmonella typhimurium TA100 assessed as number of revertant colonies per plate at 61.7 ug/plate after 20 mins in absence of S9 fraction by Ames test (reference value: 123); type: toxicity, organism-based; details: salmonella enterica subsp. enterica serovar typhimurium
# [3] = tested on: Salmonella typhimurium; assay: Genotoxicity in Salmonella typhimurium TA100 assessed as number of revertant colonies per plate at 556 ug/plate after 20 mins in absence of S9 fraction by Ames test (reference value: 123); type: toxicity, organism-based; details: salmonella enterica subsp. enterica serovar typhimurium
# [4] = tested on: Salmonella typhimurium; assay: Genotoxicity in Salmonella typhimurium TA1535 assessed as number of revertant colonies per plate at 185 ug/plate after 20 mins in absence of S9 fraction by Ames test (reference value: 15); type: toxicity, organism-based; details: salmonella enterica subsp. enterica serovar typhimurium
# [5] = tested on: Salmonella typhimurium; assay: Genotoxicity in Salmonella typhimurium TA1535 assessed as number of revertant colonies per plate at 556 ug/plate after 20 mins in absence of S9 fraction by Ames test (reference value: 15); type: toxicity, organism-based; details: salmonella enterica subsp. enterica serovar typhimurium
# [6] = tested on: Salmonella typhimurium; assay: Genotoxicity in Salmonella typhimurium TA1535 assessed as number of revertant colonies per plate at 1667 ug/plate after 20 mins in absence of S9 fraction by Ames test (reference value: 15); type: toxicity, organism-based; details: salmonella enterica subsp. enterica serovar typhimurium
# [7] = tested on: Escherichia coli; assay: Genotoxicity in Escherichia coli WP2uvrA assessed as number of revertant colonies per plate at 1667 ug/plate after 20 mins in absence of S9 fraction by Ames test (reference value: 24); type: toxicity; details: s9, 20 min
# [8] = tested on: Escherichia coli; assay: Genotoxicity in Escherichia coli WP2uvrA assessed as number of revertant colonies per plate at 5000 ug/plate after 20 mins in absence of S9 fraction by Ames test (reference value: 24); type: toxicity; details: s9, 20 min
# [9] = tested on: Salmonella typhimurium; assay: Genotoxicity in Salmonella typhimurium TA98 assessed as number of revertant colonies per plate at 556 ug/plate after 20 mins in absence of S9 fraction by Ames test (reference value: 21); type: toxicity, organism-based; details: salmonella enterica subsp. enterica serovar typhimurium
# [10] = tested on: Salmonella typhimurium; assay: Genotoxicity in Salmonella typhimurium TA98 assessed as number of revertant colonies per plate at 5000 ug/plate after 20 mins in absence of S9 fraction by Ames test (reference value: 21); type: toxicity, organism-based; details: salmonella enterica subsp. enterica serovar typhimurium
# [11] = tested on: Salmonella typhimurium; assay: Genotoxicity in Salmonella typhimurium TA1537 assessed as number of revertant colonies per plate at 61.7 ug/plate after 20 mins in absence of S9 fraction by Ames test (reference value: 9); type: toxicity, organism-based; details: salmonella enterica subsp. enterica serovar typhimurium
# [12] = tested on: Salmonella typhimurium; assay: Genotoxicity in Salmonella typhimurium TA100 assessed as number of revertant colonies per plate at 20.6 ug/plate after 20 mins in presence of S9 fraction by Ames test (reference value: 142); type: toxicity, organism-based; details: salmonella enterica subsp. enterica serovar typhimurium
# [13] = tested on: Salmonella typhimurium; assay: Genotoxicity in Salmonella typhimurium TA100 assessed as number of revertant colonies per plate at 556 ug/plate after 20 mins in presence of S9 fraction by Ames test (reference value: 142); type: toxicity, organism-based; details: salmonella enterica subsp. enterica serovar typhimurium
# [14] = tested on: Salmonella typhimurium; assay: Genotoxicity in Salmonella typhimurium TA100 assessed as number of revertant colonies per plate at 5000 ug/plate after 20 mins in presence of S9 fraction by Ames test (reference value: 142); type: toxicity, organism-based; details: salmonella enterica subsp. enterica serovar typhimurium
# [15] = tested on: Salmonella typhimurium; assay: Genotoxicity in Salmonella typhimurium TA1535 assessed as number of revertant colonies per plate at 61.7 ug/plate after 20 mins in presence of S9 fraction by Ames test (reference value: 13); type: toxicity, organism-based; details: salmonella enterica subsp. enterica serovar typhimurium
# [16] = tested on: Salmonella typhimurium; assay: Genotoxicity in Salmonella typhimurium TA1535 assessed as number of revertant colonies per plate at 556 ug/plate after 20 mins in presence of S9 fraction by Ames test (reference value: 13); type: toxicity, organism-based; details: salmonella enterica subsp. enterica serovar typhimurium
# [17] = tested on: Salmonella typhimurium; assay: Genotoxicity in Salmonella typhimurium TA1535 assessed as number of revertant colonies per plate at 1667 ug/plate after 20 mins in presence of S9 fraction by Ames test (reference value: 13); type: toxicity, organism-based; details: salmonella enterica subsp. enterica serovar typhimurium
# [18] = tested on: Escherichia coli; assay: Genotoxicity in Escherichia coli WP2uvrA assessed as number of revertant colonies per plate at 61.7 ug/plate after 20 mins in presence of S9 fraction by Ames test (reference value: 26); type: toxicity; details: s9, 20 min
# [19] = tested on: Escherichia coli; assay: Genotoxicity in Escherichia coli WP2uvrA assessed as number of revertant colonies per plate at 5000 ug/plate after 20 mins in presence of S9 fraction by Ames test (reference value: 26); type: toxicity; details: s9, 20 min
# [20] = tested on: Salmonella typhimurium; assay: Genotoxicity in Salmonella typhimurium TA98 assessed as number of revertant colonies per plate at 20.6 ug/plate after 20 mins in presence of S9 fraction by Ames test (reference value: 26); type: toxicity, organism-based; details: salmonella enterica subsp. enterica serovar typhimurium
# [21] = tested on: Salmonella typhimurium; assay: Genotoxicity in Salmonella typhimurium TA1537 assessed as number of revertant colonies per plate at 20.6 ug/plate after 20 mins in presence of S9 fraction by Ames test (reference value: 15); type: toxicity, organism-based; details: salmonella enterica subsp. enterica serovar typhimurium
# [22] = tested on: Salmonella typhimurium; assay: Genotoxicity in Salmonella typhimurium TA1537 assessed as number of revertant colonies per plate at 61.7 ug/plate after 20 mins in presence of S9 fraction by Ames test (reference value: 15); type: toxicity, organism-based; details: salmonella enterica subsp. enterica serovar typhimurium
# [23] = tested on: Salmonella typhimurium; assay: Genotoxicity in Salmonella typhimurium TA1537 assessed as number of revertant colonies per plate at 556 ug/plate after 20 mins in presence of S9 fraction by Ames test (reference value: 15); type: toxicity, organism-based; details: salmonella enterica subsp. enterica serovar typhimurium
# [24] = Cytotoxicity against CHL cells assessed as growth rate at 2.16 ug/ml preincubated for 6 hrs followed by 18 hrs incubation in fresh medium in absence of S9 fraction by MTT assay relative to control; type: toxicity, cell-based, Cricetulus griseus; details: chinese hamster, read-out: Activity
# [25] = Cytotoxicity against CHL cells assessed as growth rate at 33.8 ug/ml preincubated for 6 hrs followed by 18 hrs incubation in fresh medium in absence of S9 fraction by MTT assay relative to control; type: toxicity, cell-based, Cricetulus griseus; details: chinese hamster, read-out: Activity
# [26] = Cytotoxicity against CHL cells assessed as growth rate at 2.16 ug/ml preincubated for 6 hrs followed by 18 hrs incubation in fresh medium in presence of S9 fraction by MTT assay relative to control; type: toxicity, cell-based, Cricetulus griseus; details: chinese hamster, read-out: Activity
# [27] = Cytotoxicity against CHL cells assessed as growth rate at 13.5 ug/ml after 24 hrs in absence of S9 fraction by MTT assay relative to control; type: toxicity, cell-based, Cricetulus griseus; details: chinese hamster, read-out: Activity
# [28] = Cytotoxicity against CHL cells assessed as growth rate at 1320 ug/ml after 24 hrs in absence of S9 fraction by MTT assay relative to control; type: toxicity, cell-based, Cricetulus griseus; details: chinese hamster, read-out: Activity
# [29] = Cytotoxicity against CHL cells assessed as growth rate at 3300 ug/ml after 24 hrs in absence of S9 fraction by MTT assay relative to control; type: toxicity, cell-based, Cricetulus griseus; details: chinese hamster, read-out: Activity
# [30] = Cytotoxicity against CHL cells assessed as structural aberrations at 825 ug/ml preincubated for 6 hrs followed by 18 hrs incubation in fresh medium in presence of S9 fraction by Giemsa-staining-based microscopic analysis; type: toxicity, cell-based, Cricetulus griseus; details: chinese hamster
# [31] = Cytotoxicity against CHL cells assessed as structural aberrations at 1650 ug/ml after 24 hrs by Giemsa-staining-based microscopic analysis; type: toxicity, cell-based, Cricetulus griseus; details: chinese hamster
# [32] = Cytotoxicity against CHL cells assessed as number of cells with numerical aberrations at 1650 ug/ml after 24 hrs by Giemsa staining-based microscopic analysis relative to control; type: toxicity, cell-based, Cricetulus griseus; details: chinese hamster
# [33] = Cytotoxicity against CHL cells assessed as number of cells with numerical aberrations at 3300 ug/ml after 24 hrs by Giemsa staining-based microscopic analysis relative to control; type: toxicity, cell-based, Cricetulus griseus; details: chinese hamster
structure (smiles),measurement,setting,value
COP(=O)(CCC(N)C(=O)O)Oc1cccc(CC(=O)O)c1 (stereo not drawn),K,[1],51 M⁻¹ s⁻¹
same,Activity,[2],148
same,Activity,[3],118
same,Activity,[4],12
same,Activity,[5],8
same,Activity,[6],11
same,Activity,[7],29
same,Activity,[8],29
same,Activity,[9],29
same,Activity,[10],24
same,Activity,[11],12
same,Activity,[12],139
same,Activity,[13],129
same,Activity,[14],125
same,Activity,[15],9
same,Activity,[16],12
same,Activity,[17],8
same,Activity,[18],28
same,Activity,[19],34
same,Activity,[20],29
same,Activity,[21],17
same,Activity,[22],17
same,Activity,[23],16
same,"viability at 18 h, 2.16 ug/ml",[24],103%
same,"viability at 18 h, 33.8 ug/ml",[25],103%
same,"viability at 18 h, 2.16 ug/ml",[26],101%
same,"viability at 24 h, 13.5 ug/ml",[27],103%
same,"viability at 24 h, 1320 ug/ml",[28],92.6%
same,"viability at 24 h, 3300 ug/ml",[29],79.5%
same,Activity,[30],1%
same,Activity,[31],1%
same,Activity,[32],0%
same,Activity,[33],0%
